Sampled rows, rich in hits. Any-hit rate of the full collection: about 2.3%.
TRPC6 inh = inhibitors of mouse TRPC6 channel; HEK293-TRPC6, membrane potential dye, ACh-evoked depolarization; active compounds read low; B-score at 10 µM; 1.1% of 310,000 active;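 active = B-score under library mean minus 3 SD, initial fluorescence not abnormally high, positive integrated signal ratio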;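 note: B-score derived from integrated fluorescence ratio over the kinetic read; more negative B-score means stronger inhibition of depolarization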
Target sequence (Q61143 whole entry, looked up): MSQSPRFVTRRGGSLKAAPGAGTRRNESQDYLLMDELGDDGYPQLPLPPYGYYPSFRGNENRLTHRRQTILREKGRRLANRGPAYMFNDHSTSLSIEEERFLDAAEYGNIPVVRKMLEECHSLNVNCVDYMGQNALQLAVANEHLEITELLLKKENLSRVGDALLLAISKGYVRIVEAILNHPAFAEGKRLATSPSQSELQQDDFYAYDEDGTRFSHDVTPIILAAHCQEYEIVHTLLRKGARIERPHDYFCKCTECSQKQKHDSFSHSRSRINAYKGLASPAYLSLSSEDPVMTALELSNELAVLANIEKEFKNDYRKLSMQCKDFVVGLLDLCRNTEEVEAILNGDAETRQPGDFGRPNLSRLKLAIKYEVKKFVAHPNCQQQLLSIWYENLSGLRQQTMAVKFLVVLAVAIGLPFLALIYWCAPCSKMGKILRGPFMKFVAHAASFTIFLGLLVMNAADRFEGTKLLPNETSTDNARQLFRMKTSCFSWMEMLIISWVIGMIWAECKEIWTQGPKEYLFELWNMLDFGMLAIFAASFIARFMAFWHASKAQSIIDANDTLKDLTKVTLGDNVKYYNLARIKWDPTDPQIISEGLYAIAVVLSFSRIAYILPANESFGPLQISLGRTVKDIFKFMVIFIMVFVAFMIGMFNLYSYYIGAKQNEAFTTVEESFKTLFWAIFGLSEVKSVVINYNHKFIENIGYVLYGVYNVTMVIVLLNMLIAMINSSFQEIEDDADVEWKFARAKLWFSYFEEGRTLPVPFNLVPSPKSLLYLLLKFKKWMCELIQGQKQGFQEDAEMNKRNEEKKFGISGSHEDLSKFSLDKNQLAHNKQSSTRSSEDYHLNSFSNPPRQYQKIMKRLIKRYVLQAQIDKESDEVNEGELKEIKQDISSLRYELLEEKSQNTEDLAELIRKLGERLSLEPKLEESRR
TRPC4 potent = allosteric potentiators of mouse TRPC4 channel. Q9QUQ5. HEK293 TRPC4beta/mu-opioid, DAMGO EC20, Fluo-4 Ca2+ flux; active compounds read high. B-score at 10 µM. 0.42% of 310,000 active. AID 2227;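 active = B-score of calcium response area above 5 SD of library B-scores, with initial fluorescence ratio within 5 SD of library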
TRPC4 agonist = TRPC4 (mouse) channel activation; HEK293 TRPC4beta/mu-opioid, Fluo4 calcium fluorescence; active compounds read high; 0.49% of 310,000 active; B-score at 10 µM; Q9QUQ5;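 active = B-score above 5 SD of library B-scores, and initial fluorescence ratio not above library mean plus 5 SD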;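 note: positive B-score marks a calcium rise read as TRPC4 activation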
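Test system: HEK293 cells stably co-expressing mouse TRPC4beta and mu-opioid receptor | Schedule: Fluo4 dye loading 45 min at room temperature, 110 s recording | Measured by: Kinetic Fluo4 calcium fluorescence, 5 s baseline at 1 Hz | Evaluation: B score of integrated ratio | Controls: Buffer (low) and maximal DAMGO (high)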
TRPC4 inh = blocks the mouse TRPC4 cation channel; Q9QUQ5; HEK293 TRPC4beta/mu-opioid, DAMGO-evoked Fluo4 calcium flux; active compounds read low; B-score at 10 µM; 0.39% of 300,000 active; AID 2247;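 active = B-score over 3 SD under the library average, no early fluorescence shift, positive overall ratio signal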
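material = TRPC4beta/mu-opioid receptor HEK293 cell line | probe or stimulus = sequential submaximal and maximal DAMGO stimulation | compound dosing = one concentration per compound | measured by = Fluo4 Ca2+ flux fluorescence | evaluation = integrated fluorescence ratio relative to baseline, converted to per-well B score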
TRPC6 act = activators of mouse TRPC6 channel | B-score at 10 µM | AID 2550 | Q61143 | 0.13% of 310,000 active | HEK293-TRPC6 membrane potential dye fluorescence; active compounds read high;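 active = B-score of the integrated fluorescence ratio above library mean plus 3 SD, and starting fluorescence ratio within library mean plus 5 SD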;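 note: higher score means more depolarization so channel activation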
TRPC4 sel inh 2 = mouse TRPC4 off-target activity of TRPC6 inhibitors, second screen; shares compounds with TRPC6 inh; HEK293 TRPC4/MOR, membrane potential dye fluorescence; channel activated by saturating DAMGO dose; inhibition, % at 10 µM; 42% of 920 active; AID 2776;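 active = compounds whose fluorescence signal differed from control wells by over 3 SD, either direction, in both duplicate plates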
TRPC4 spec = selectivity of TRPC6 inhibitors: effect on mouse TRPC4 | 61% of 920 active | HEK293 TRPC4/mu-opioid, membrane potential fluorescence | shares compounds with TRPC6 inh | activity change, negative = inhibition, % at 10 µM | AID 2777;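 active = rise or fall in signal beyond 3 SD of buffer-only wells in both replicate plates, either sign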;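 note: integrated kinetic ratio of fluorescence range over baseline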
HEK293 MPD ctr 2-1 = second counter-screen for TRPC6 inhibitors: parental HEK293 cells. shares compounds with TRPC6 inh. parental HEK293 membrane potential dye fluorescence; maximal acetylcholine challenge after compound addition. signal change vs control, % at 10 µM. 31% of 920 active;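 active = membrane potential signal moving either way by over 3 SD of the maximum-effect control, in both duplicate plates, meaning non-specific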
HEK293 MPD ctr-1 = checks TRPC6 inhibitor effects in parental HEK293 cells; shares compounds with TRPC6 inh; parental HEK293 membrane potential dye fluorescence; membrane potential signal change, % at 10 µM; 60% of 920 active;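 active = membrane potential signal shifting up or down by more than 3 SD of buffer-only wells, on both duplicate plates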
HEK293 MPD ctr-2 = parental HEK293 nonspecific activity of TRPC6 modulators. shares compounds with TRPC6 inh. membrane potential dye fluorescence. membrane potential signal change, % at 10 µM. 51% of 2,400 active;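 active = membrane potential signal moves up or down beyond 5 SD from buffer-only wells, on both duplicate plates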
HEK293 MPD ctr 2-2 = parental HEK293 nonspecific activity of TRPC6 modulators, second screen; membrane potential dye fluorescence; after compound, maximal acetylcholine stimulation; inhibition, % at 10 µM; 14% of 2,400 active; shares compounds with TRPC6 inh;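 active = membrane potential signal drops by more than 5 SD from the mean control signal, in both duplicate plates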
TRPC4 ctr mod = tests whether TRPC6 modulators also affect mouse TRPC4. HEK293 TRPC4/mu-opioid, membrane potential fluorescence. shares compounds with TRPC6 inh. 69% of 2,400 active. percent change from control (negative = decrease, positive = increase), % at 10 µM;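 active = membrane potential signal moved up or down beyond 5 SD of buffer control wells, in both duplicate plates, actives on both sides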
TRPC4 ctr inh 2 = second check of whether TRPC6 modulators also affect mouse TRPC4 | shares compounds with TRPC6 inh | HEK293 TRPC4/mu-opioid, membrane potential dye fluorescence; stimulated with maximal-effect DAMGO | inhibition, % at 10 µM | 55% of 2,400 active | AID 488928;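 active = drop in membrane potential signal beyond 5 SD of the control wells in both duplicate plates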;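 note: TRPC4 counter screen for TRPC6 hits run under conditions tuned for TRPC6 not TRPC4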
TRPC6 block conf = mouse TRPC6 inhibitor confirmation; shares compounds with TRPC6 inh; HEK293-TRPC6, membrane potential dye, ACh-evoked depolarization; inhibition, % at 10 µM; 43% of 3,300 active; AID 488960;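 active = fluorescence ratio falls more than 5 SD below the full-stimulation control mean, in both duplicate runs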;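 note: integrated fluorescence ratio of peak minus minimum over baseline after agonist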
TRPC6 act conf = confirmation of mouse TRPC6 activators | shares compounds with TRPC6 inh | HEK293-TRPC6 membrane potential dye fluorescence, FDSS | activation, % at 10 µM | 11% of 2,800 active | AID 488961;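 active = ratio signal rise beyond 5 SD above unstimulated control wells' mean, seen in both duplicate runs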
Of the large screens only hits and unclear results are named; the others gave an inactive call (follow-up assays come after a bar, where shown).

COc1ccc(-c2cn3cc(C)ccc3n2)cc1OC	TRPC6 inh -7.6 | TRPC4 sel inh 2 inactive | TRPC4 spec -9.8% | HEK293 MPD ctr 2-1 -28% | HEK293 MPD ctr-1 inactive | TRPC6 block conf inactive | TRPC6 act conf inactive
CCOC(=O)N1CCN(C(=O)C(C)c2ccc([N+](=O)[O-])cc2)CC1 (stereo not given)	none
N#C/C(=C\c1ccc(O)cc1)c1nc2ccccc2o1	none
COc1ccc(CCNC(=O)C(C)OC(=O)c2nsc(Cl)c2Cl)cc1OC (stereo not given)	none
CS(=O)(=O)N(Cc1ccccc1)c1ccc(C(=O)Nc2ccccc2C(=O)O)cc1	none
Cn1c(=O)c2sccc2n2c(CCCC(=O)Nc3ccccc3)nnc12	none
CCOC(=O)C1(CCOc2ccccc2)CCN(Cc2ccccc2O)CC1	none
O=C(Nc1ccc(-n2cnnn2)cc1)c1cn2ccccc2n1	TRPC6 inh -5.1 | HEK293 MPD ctr-2 inactive | HEK293 MPD ctr 2-2 inactive | TRPC4 ctr mod inactive | TRPC4 ctr inh 2 inactive | TRPC6 block conf inactive | TRPC6 act conf inactive
CCN(CC(=O)Nc1cc(Cl)ccc1C)C(=O)CCS(=O)(=O)c1ccc(C)cc1	TRPC6 inh -5.55 | HEK293 MPD ctr-2 inactive | HEK293 MPD ctr 2-2 inactive | TRPC4 ctr mod 13.0% | TRPC4 ctr inh 2 inactive | TRPC6 block conf inactive | TRPC6 act conf inactive
CCN(CC)CCN1C(=O)C(=O)/C(=C(/O)c2ccc(S(=O)(=O)N3CCOCC3)cc2)C1c1ccc(Cl)cc1 (stereo not given)	none
CN1CCN(C2=Nc3cc(Cl)ccc3Nc3ccccc32)CC1	TRPC6 inh -6.9 | TRPC4 sel inh 2 inactive | TRPC4 spec inactive | HEK293 MPD ctr 2-1 -2.0% | HEK293 MPD ctr-1 inactive | TRPC6 block conf inactive | TRPC6 act conf inactive
COc1ccc(CCNC(=O)C2CCN(C(=O)c3ccc(F)cc3)CC2)cc1	none
C(#CCN1CCCC1)CC(c1ccccc1)c1ccccc1	TRPC6 inh -8.6 | TRPC4 sel inh 2 66% | TRPC4 spec 14% | HEK293 MPD ctr 2-1 inactive | HEK293 MPD ctr-1 15% | TRPC6 block conf inactive
Cn1c(CNc2ccc(Cl)cc2)nnc1SCCN1CCCCC1	TRPC6 inh -5.1 | HEK293 MPD ctr-2 inactive | HEK293 MPD ctr 2-2 inactive | TRPC4 ctr mod 18% | TRPC4 ctr inh 2 38% | TRPC6 block conf inactive | TRPC6 act conf inactive
CCCCOc1c(Cl)cc(CNC(C)(C)CO)cc1OCC	none
COC(=O)c1ccc(N2CCOCC2)c(NC(=O)c2cccs2)c1	none
COCc1[nH]nc2c1C(c1c(F)cccc1Cl)C(C#N)=C(N)O2 (stereo not given)	TRPC6 inh -5.6 | HEK293 MPD ctr-2 inactive | HEK293 MPD ctr 2-2 inactive | TRPC4 ctr mod inactive | TRPC4 ctr inh 2 inactive | TRPC6 block conf inactive | TRPC6 act conf inactive
O=C(COc1ccc(/C=N/NC(=O)c2ccncc2)cc1)Nc1ccc([N+](=O)[O-])cc1	none
CC(C)CNCC(=O)N1c2ccccc2Sc2ccccc21	TRPC6 inh -5.69 | HEK293 MPD ctr-2 124.0% | HEK293 MPD ctr 2-2 inactive | TRPC4 ctr mod 15.5% | TRPC4 ctr inh 2 56.5% | TRPC6 block conf inactive
O=C(OCC(=O)N1CCc2ccccc21)c1cncc(Br)c1	none
Cc1ccc2sc(N(CCCN(C)C)C(=O)c3ccc(Br)s3)nc2c1C	TRPC6 inh -6.53 | HEK293 MPD ctr-2 inactive | HEK293 MPD ctr 2-2 inactive | TRPC4 ctr mod -20.0% | TRPC4 ctr inh 2 80.5% | TRPC6 block conf inactive | TRPC6 act conf inactive
c1ccc(Nc2nnc(-c3cccnc3)s2)cc1	none
CC(C)c1ccc2c(c1)C(N1CCNCC1)Cc1ccc(F)cc1S2 (stereo not given)	none
Cn1c(=O)[nH]c(=O)c2c1nc(N1CCCCCC1)n2CCN1CCCCCC1	TRPC6 inh -6.62 | TRPC4 sel inh 2 54.0% | TRPC4 spec -10.7% | HEK293 MPD ctr 2-1 inactive | HEK293 MPD ctr-1 -217.5% | TRPC6 block conf inactive | TRPC6 act conf inactive
CCOc1cc(/C=C2\SC(=NC)N(C)C2=O)cc(Cl)c1OC(C)=O	TRPC6 inh -5.01 | HEK293 MPD ctr-2 inactive | HEK293 MPD ctr 2-2 inactive | TRPC4 ctr mod inactive | TRPC4 ctr inh 2 inactive | TRPC6 block conf inactive | TRPC6 act conf inactive
CN(CCN1CCOCC1)C(=O)c1cc(COc2ccc(F)c(F)c2)on1	none
Cc1ccc(NC(=O)CSc2nc(O)c(Cc3ccccc3)c(=O)n2-c2ccccc2)cc1	none
CCOC(=O)C1CCCN(C/C=C/c2ccccc2)C1 (stereo not given)	none
CCCCOc1ccc(C(=O)OC2CC(C)N(C)CC2C)cc1 (stereo not given)	TRPC6 act 15 | HEK293 MPD ctr-2 253% | HEK293 MPD ctr 2-2 inactive | TRPC4 ctr mod 50% | TRPC4 ctr inh 2 48% | TRPC6 block conf inactive | TRPC6 act conf 120%
O=C(Nc1ccccc1)Nc1ncc([N+](=O)[O-])s1	TRPC6 inh -7.42 | TRPC4 sel inh 2 53.5% | TRPC4 spec 43.0% | HEK293 MPD ctr 2-1 inactive | HEK293 MPD ctr-1 20.8% | TRPC6 block conf 96.0%

Screening data: PubChem BioAssay, Johns Hopkins Ion Channel Center
